# Published values gathered from unrelated publications.
# Target: Protein-tyrosine kinase 2-beta (PTK2B, Homo sapiens, UniProt Q14289)
SMILES,effect on,action,method,concentration,quantity,value
CCCOc1ccc(OC)c(F)c1C(=O)c1ccc(C(=O)N[C@@H]2CNC[C@H]2NC(=O)c2ccc3[nH]ncc3c2)cc1,enzyme activity,inhibitor,,10 µM,remaining activity,77%
CCN(CC)CCNC(=O)c1c(C)[nH]c(/C=C2\C(=O)Nc3ccc(F)cc32)c1C,enzyme activity,inhibitor,,0.3 µM,inhibition,59%
CNC(=O)c1cc2c(Oc3ccc(NC(=O)C4(C(=O)Nc5ccc(F)cc5)CC4)cc3)ccnc2cc1OC,enzyme activity,inhibitor,radiometric,1 µM,inhibition,79%
O=C(N1CCS(=O)(=O)CC1)N1C[C@H](c2ccc(OC(F)(F)F)cc2)C[C@H](c2nc(C3CC3)no2)C1,cell-free assay,,competition with immobilised ligand,1 µM,remaining binding,99%
Oc1cccc(-c2nc(N3CCOCC3)c3oc4ncccc4c3n2)c1,cell-free assay,,,0.5 µM,remaining signal,103%
COc1cc2nccc(Oc3ccc(NC(=O)c4c5n(n(-c6ccc(F)cc6)c4=O)CCCC5)cc3)c2cc1OC,enzyme activity,inhibitor,,0.1 µM,inhibition,0%
CO[C@@H](C)c1c(Nc2ccc([C@H](N(C)C(=O)C3CCS(=O)(=O)CC3)C(F)(F)F)cc2)cnc2cc(Cl)nn12,cell-free assay,,competition with immobilised ligand,1 µM,remaining binding,83%
Cc1[nH]c(/C=C2\C(=O)Nc3ccc(F)cc32)c(C)c1C(=O)N[C@H]1CCN(C(=O)N(C)C)C1,enzyme activity,inhibitor,,0.1 µM,remaining activity,109%
FC(F)(F)c1ccc2c(c1)nc(-c1cccnc1)n2C1CC1,cell-free assay,,competition with immobilised ligand,1 µM,remaining binding,100%
CNC(=O)c1cc(Oc2ccc(NC(=O)Nc3ccc(Cl)c(C(F)(F)F)c3)cc2)ccn1,enzyme activity,inhibitor,,10 µM,inhibition,28%
O=C(Nc1cnn(-c2csc(C(=O)NC3COC3)c2)c1)Nc1ccccc1Cl,enzyme activity,inhibitor,,5 µM,remaining activity,93.5%
C[C@H](c1ccc(F)cc1)N(Cc1cccc(C(=O)O)c1)C(=O)c1cnc2ccccc2c1,cell-free assay,,competition with immobilised ligand,1 µM,remaining binding,100%
c1nc2c(Nc3ccc4c(c3)OCCO4)nc(Nc3ccc4c(c3)OCCO4)nc2[nH]1,enzyme activity,inhibitor,,10 µM,activity vs control,2.3%
CC(C)(O)[C@H]1CC[C@H](Nc2ccc3ncc(-c4cccc(C(F)(F)F)c4)n3n2)CC1,enzyme activity,inhibitor,,1 µM,remaining activity,94.4%
CC/C(=N\NC(=O)NCc1cccc(O)c1)c1ccc(O)c(C)c1O,enzyme activity,inhibitor,,0.1 µM,inhibition,-0.1%
CCc1ccccc1C(=O)Nc1n[nH]c2c(C)c(F)c(C3C(C#N)=C(C)N(C)C(C)=C3C#N)cc12,cell-free assay,,competition with immobilised ligand,1 µM,remaining binding,92%
Cc1ccc(C(=O)Nc2ccc(CN3CCN(C)CC3)c(C(F)(F)F)c2)cc1C#Cc1cnc2cccnn12,enzyme activity,inhibitor,,23.5 nM,remaining activity,45%
Cc1ccc(C(=O)NCc2ccsc2)cc1C#Cc1cn(C(C)C)c2ncnc(N)c12,enzyme activity,inhibitor,,1 µM,activity vs control,57%
COc1cc2ncnc(Nc3ccc(F)c(Cl)c3)c2cc1OCCCN1CCOCC1,cell-free assay,,,0.5 µM,remaining signal,98.9%
